Here are results for three compounds from ChEMBL document CHEMBL3272173, “Synthesis and biological activity of peptide antagonists of luliberin (luteinizing hormone-releasing hormone)” (J Med Chem, 1979).

SMILES strings stand for the structures.

In data set [1] the target is T1, Gonadotropin-releasing hormone receptor (Rattus norvegicus) (UniProt P30969).
T1 sequence (whole entry): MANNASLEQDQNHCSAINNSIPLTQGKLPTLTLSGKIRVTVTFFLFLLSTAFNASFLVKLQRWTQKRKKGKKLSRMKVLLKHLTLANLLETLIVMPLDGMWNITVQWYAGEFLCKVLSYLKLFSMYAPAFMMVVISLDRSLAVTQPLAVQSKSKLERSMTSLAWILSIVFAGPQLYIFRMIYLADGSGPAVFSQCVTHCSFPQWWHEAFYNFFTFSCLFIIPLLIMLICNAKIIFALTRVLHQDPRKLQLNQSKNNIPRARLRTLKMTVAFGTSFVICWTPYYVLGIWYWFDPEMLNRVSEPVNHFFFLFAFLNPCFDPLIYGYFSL
The experiment in a line: In vitro antagonist activity at GNRHR in CD rat anterior pituitary gland assessed as inhibition of LH-RH-stimulated LH release at compound to LH-RH molar ratio of 500 after 4 hrs by radioimmunoassay. The note with it: concentration not given here. Put shortly:
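Anterior pituitaries from diestrus CD rats (200-250 g) were dissociated enzymatically (collagenase, hyaluronidase, then Viokase). Cells were cultured 4 days at 1.67 × 10^5 cells/mL in DME with 10% horse serum and 2.5% fetal calf serum, then washed serum-free. Duplicate cultures received LH-RH (2-5 × 10^-10 M) with a single analogue concentration in serum-free DME for 4 h at 37 °C. LH in the medium was measured by RIA and reported as % inhibition of LH-RH-stimulated release.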

In data set [2] the test system is Rattus norvegicus. As to the kind of experiment: Antiovulatory activity in CD rat assessed as blockade of ovulation at 0.3 mg, sc administered as six doses at 1200, 1230, 1300, 1350, 1400 and 1450 hrs during proestrus stage measured during estrus stage by dissecting microscopic analysis. The data set is classed as functional. Put shortly:
(§1)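 Cycling Charles River CD rats were given six subcutaneous injections of analogue in 0.1 mL propylene glycol on the afternoon of proestrus, and controls received vehicle alone. Rats were killed the next morning (estrus). Ovulating animals were scored and ova in the oviducts were counted under a dissecting microscope.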

In data set [3] the test system is Rattus norvegicus. The experiment in a line: Antiovulatory activity in sc dosed CD rat assessed as blockade of ovulation administered as six doses at 1200, 1230, 1300, 1350, 1400 and 1450 hrs during proestrus stage measured during estrus stage by dissecting microscopic analysis. Format: functional. Put shortly: as §1
Data set [4] deals with T1, Gonadotropin-releasing hormone receptor (Rattus norvegicus). The experiment in a line: In vitro antagonist activity at GNRHR in CD rat anterior pituitary gland assessed as ratio of molar concentration of compound to LH-RH for inhibition of LH-RH-stimulated LH release after 4 hrs by radioimmunoassay. Put shortly:
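Monolayers were cultured 4 days from dissociated anterior pituitary cells of diestrus CD rats. They were exposed in duplicate to LH-RH (2-5 × 10^-10 M) plus multiple analogue concentrations in serum-free DME for 4 h at 37 °C. LH in the medium was measured by radioimmunoassay. The ED50 molar ratio is the analogue:LH-RH molar ratio giving 50% inhibition of LH-RH-stimulated LH release.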

Data set [5] has as its system Rattus norvegicus. As to the kind of experiment: Antiovulatory activity in CD rat assessed as blockade of ovulation at 10 mg, sc administered as six doses at 1200, 1230, 1300, 1350, 1400 and 1450 hrs during proestrus stage measured during estrus stage by dissecting microscopic analysis. Format: functional. An outline of the steps: as §1
Data set [6] deals with Rattus norvegicus. As to the kind of experiment: Antiovulatory activity in CD rat assessed as blockade of ovulation at 0.1 mg, sc administered as six doses at 1200, 1230, 1300, 1350, 1400 and 1450 hrs during proestrus stage measured during estrus stage by dissecting microscopic analysis. The data set is classed as functional. An outline of the steps: as §1
Data set [7] is described as follows: Solubility of the compound in 0.9% sodium chloride. Format: physicochemical.
Data set [8] in a line: Solubility of the compound in water. The data set is classed as physicochemical.

On to `CC(C)C[C@H](NC(=O)[C@@H](Cc1ccccc1)NC(=O)[C@H](Cc1ccc(O)cc1)NC(=O)[C@H](CO)NC(=O)[C@H](Cc1c[nH]c2ccccc12)NC(=O)[C@@H](Cc1ccccc1)NC(=O)[C@@H]1CCC(=O)N1)C(=O)N[C@@H](CCCNC(=N)N)C(=O)N1CCC[C@H]1C(=O)NCC(N)=O.Cl`, for which the inhibition in data set [1] is 98%. Further, the “inhibition (INH)” value in the data set with Rattus norvegicus [2] was 100%. Also, the ED50 in the data set on Rattus norvegicus [3] amounted to 0.1 mg; in data set [4], 76 molar ratio.
For `CCNC(=O)[C@@H]1CCCN1C(=O)[C@H](CCCNC(=N)N)NC(=O)[C@H](CC(C)C)NC(=O)[C@@H](Cc1ccccc1)NC(=O)[C@H](Cc1ccc(O)cc1)NC(=O)[C@H](CO)NC(=O)[C@H](Cc1c[nH]c2ccccc12)NC(=O)[C@H](CCC(N)=O)NC(=O)OCc1ccccc1.Cl`, in the data set on Rattus norvegicus [3], the ED50 is listed as over 10 mg. In the data set with Rattus norvegicus [5], the “inhibition (INH)” value came out at 0%.
Consider `CC(=O)O.CC(C)C[C@H](NC(=O)[C@@H](Cc1c[nH]c2ccccc12)NC(=O)[C@H](Cc1ccc(O)cc1)NC(=O)[C@H](CO)NC(=O)[C@H](Cc1c[nH]c2ccccc12)NC(=O)[C@H](COCc1ccccc1)NC(=O)OC(C)(C)C)C(=O)N[C@@H](CCCNC(=N)N)C(=O)N1CCC[C@H]1C(=O)NCC(N)=O`, for which the “inhibition (INH)” value with Rattus norvegicus [6] is on record as 100%. Further, in the data set on Rattus norvegicus [3], the ED50 amounted to 0.05 mg. For the same compound, the solubility in data set [7] was 16 µg/mL; in data set [8] it was 3000 µg/mL.
